Source: PubChem
This is a sample that favours compounds with a hit; in the whole collection about 4.5% have one here.
TAAR1 ag – human TAAR1 agonists, primary screen, Fluo-8 calcium fluorescence, CHO RD-HGA16 cells; Trace amine-associated receptor 1 (Homo sapiens), Q96RJ0; vehicle wells 0%, saturating PEA agonist 100%; activation, % at 3 µM; 0.99% of 360,000 active; AID 624467, 2012;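 active = activation above the mean activation of all test compounds in the run plus 3 SD, cut at about 38% in these data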
Target sequence (Q96RJ0 whole entry, looked up): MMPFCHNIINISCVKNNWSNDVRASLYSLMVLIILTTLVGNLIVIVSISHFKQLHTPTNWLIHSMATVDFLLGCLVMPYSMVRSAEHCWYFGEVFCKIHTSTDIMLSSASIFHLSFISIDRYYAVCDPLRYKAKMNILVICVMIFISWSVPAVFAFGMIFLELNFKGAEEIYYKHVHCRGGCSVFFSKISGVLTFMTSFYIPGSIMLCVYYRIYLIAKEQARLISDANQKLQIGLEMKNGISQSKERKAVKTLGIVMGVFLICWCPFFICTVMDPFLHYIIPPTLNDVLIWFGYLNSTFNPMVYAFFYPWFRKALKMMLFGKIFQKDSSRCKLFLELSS
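Assay system – CHO-derived RD-HGA16 cells with stable Gα16 and human TAAR1 · Compound dosing – one-point dosing at 3 µM (nominal) · Incubation – 17-24 h seeding, 75 min 37 °C dye, 30 min RT · Measured by – kinetic Fluo-8 calcium fluorescence · Control set – DMSO vehicle as 0%, PEA at EC100 as 100% · Repeats – single well for each compound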
OX1R antag-1 – antagonists of human orexin 1 receptor (OX1R); inhibition, % at 6.6 µM; 1.8% of 330,000 active; AID 485270, 2010; OX1R-expressing cells, FRET antagonist read-out; Orexin/Hypocretin receptor type 1 (Homo sapiens), O43613; in the data active = inhibition mostly above about 38%, no sharp cut-off; inactive = mostly below about 40%
GPR7 antag – GPR7 receptor antagonists, primary screen, cell-based, fluorescence, single concentration; Neuropeptides B/W receptor type 1 (Homo sapiens), P48145; GPR7-expressing cells, fluorescence antagonist assay; inhibition, % at 4.4 µM; 1.1% of 290,000 active; AID 1861, 2009; in the data active = inhibition above about 16%, passing the limit was not always enough;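 note: cells stimulated with the agonist NPW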
CHO parental Ca – ATP-evoked calcium signal inhibitors, parental CHO, primary screen, counter-screen for OX1R antagonist project, cell-based, fluorescence, Fluo-8 calcium dye | 0.63% of 330,000 active | inhibition, % at 5.6 µM | parental CHO-K1, ATP-induced calcium, Fluo-8 fluorescence;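 active = inhibition above that plate's mean sample inhibition plus 3 SD, cut at about 26% in these data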
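Test system: untransfected parental CHO cell line; also added: ATP stimulus; dosing: 5.6 µM, single dose; signal: calcium-sensitive Fluo-8 fluorescence; measure: percent inhibition of ATP-evoked calcium rise, normalized to controls; benchmarks: low control ATP plus DMSO, high control DMSO only; replication: one well per compound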
OX1R antag-2 – OX1R (HCRTR1) antagonists, primary screen, fluorescence, CHO/OX1R cells, Fluo-8 calcium, orexin A; inhibition, % at 5 µM; Fluo-8 calcium fluorescence; 0.43% of 330,000 active; Orexin/Hypocretin receptor type 1 (Homo sapiens), O43613; AID 434989, 2010;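 active = inhibition above its plate's threshold, mean inhibition of all tested compounds on the plate plus 3 SD, cut at about 37% in these data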
TAAR1 antag – human TAAR1 antagonists, primary screen, Fluo-8 calcium fluorescence, CHO RD-HGA16 cells | Trace amine-associated receptor 1 (Homo sapiens), Q96RJ0 | inhibition, % at 3 µM | 1.5% of 360,000 active | antagonist | AID 624466, 2012;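 active = inhibition above a per-plate cutoff, the mean inhibition of test compounds on that plate plus 3 SD, cut at about 49% in these data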
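Test system: RD-HGA16 CHO cells with stable hTAAR1 and Gα16 / Probe or stimulus: EC80 β-phenethylamine stimulus / Times: seeding 17-24 h prior, 75-min 37 °C, 30-min RT dye loading / Detection: Fluo-8 calcium-sensitive fluorescence / Read-out basis: % inhibition scaled between DMSO and EC80 PEA controls / Repeats: singlicate, one well per test compound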
GPR7 antag cf – GPR7 receptor antagonists, confirmation, cell-based, fluorescence, single concentration | 52% of 2,400 active | GPR7-expressing cells, calcium fluorescence antagonist mode | inhibition, % at 4.4 µM | AID 1952, 2009 | shares compounds with GPR7 antag; in the data active = inhibition above about 24%;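 note: stimulated with the GPR7 agonist NPW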
MCHR1 antagonist – MCHR1 antagonists in cells, counter-screen for GPR7 antagonist project, cell-based, fluorescence, human; MCHR1-expressing cells, fluorescence antagonist assay; inhibition, % at 4.4 µM; shares compounds with GPR7 antag; 62% of 2,400 active; in the data active = inhibition above about 22%
Large screens that a line does not name were inactive (follow-up assays come after a bar, where shown).

COCc1[nH]nc2c1C(c1cccc(C(F)(F)F)c1)NC2=O (configuration not stated)	none (no result: OX1R antag-1, GPR7 antag, CHO parental Ca, OX1R antag-2)
Cc1cc(Br)ccc1NC(=O)CN(C)C(=O)c1cccc(S(=O)(=O)N2CCN(C)CC2)c1	none (no result: OX1R antag-1, GPR7 antag, CHO parental Ca, OX1R antag-2)
Cc1ccc(C)c(CN2CCC(CNC(=O)Nc3ccc(C)c(C)c3)CC2)c1	GPR7 antag 36 | GPR7 antag cf inactive | MCHR1 antagonist 25
Cc1cccc(C(=O)N2CCCC(N3CCN(Cc4ccc5c(c4)OCO5)CC3)C2)n1 (configuration not stated)	GPR7 antag 27 | GPR7 antag cf inactive | MCHR1 antagonist inactive
Cc1ccc(C)c(N2CCN(CCCNC(=O)Cn3cccc3C(=O)c3ccccc3C)CC2)c1	GPR7 antag 28 | GPR7 antag cf 36 | MCHR1 antagonist 65
CCC[C@@H](CNC)NC[C@H](Cc1ccccc1)NCCCCc1ccccc1	GPR7 antag 41 | GPR7 antag cf 51 | MCHR1 antagonist 71
COc1ccccc1-n1c(=O)oc2ccc(Cl)cc2c1=O	GPR7 antag 28 | GPR7 antag cf inactive | MCHR1 antagonist inactive
COc1cccc2sc(Nc3nnc(-c4ccc(F)cc4)o3)nc12	none
Nc1sc(-c2ccccc2)cc1C(=O)N1CCN(c2ccccc2)CC1	none (no result: OX1R antag-1, GPR7 antag, CHO parental Ca, OX1R antag-2)
Cc1cccc(OCC(=O)Nc2ccccc2N2CCN(C)CC2)c1	GPR7 antag 31 | GPR7 antag cf inactive | MCHR1 antagonist 49
O=C(O)c1ccc(Nc2ccc([N+](=O)[O-])c3nonc23)cc1	none (no result: OX1R antag-1, CHO parental Ca, OX1R antag-2)
COc1ccc(NC2CC(=O)N(C(C)C)C2=O)cc1 (configuration not stated)	GPR7 antag 24 | GPR7 antag cf inactive | MCHR1 antagonist inactive
CCOc1ccc(N(C)S(=O)(=O)c2cc(-c3cc(C)no3)ccc2OC)cc1	none
NC(=O)C1CCN(c2cc(Cl)ccc2[N+](=O)[O-])CC1	GPR7 antag 26 | GPR7 antag cf inactive | MCHR1 antagonist inactive
CCOC(=O)c1[nH]c2ccc(OC)cc2c1NS(=O)(=O)c1ccc(OC)cc1OC	GPR7 antag 22 | GPR7 antag cf 32 | MCHR1 antagonist inactive
O=C(CSc1ccc(Cl)cc1)OCC(=O)N1CCN(c2ccccc2)CC1	none (no result: OX1R antag-1, GPR7 antag, CHO parental Ca, OX1R antag-2)
CC(C)C(c1nnnn1Cc1ccc(F)cc1)N1CCN(Cc2ccc3c(c2)OCO3)CC1 (configuration not stated)	GPR7 antag 26.7 | GPR7 antag cf inactive | MCHR1 antagonist 24.9
COC(=O)[C@]12C[C@H](CC(=O)NCc3cccc4ccccc34)C(=O)N(Cc3ccccc3)C1=C[C@H](C(C)C)O[C@@H]2C1CC1	none (no result: OX1R antag-1, GPR7 antag, CHO parental Ca, OX1R antag-2)
COc1ccc(CN2CCC(CO)(CCOc3ccccc3)CC2)c(OC)c1C	GPR7 antag 28 | GPR7 antag cf 37 | MCHR1 antagonist 24
O=C(COc1ccc(Cl)cc1Br)NCC(c1ccco1)N1CCCC1 (configuration not stated)	none (no result: GPR7 antag)
CCc1ccccc1NC(=O)CN1C(=O)C2CCCN2c2ncc(Cl)cc21 (configuration not stated)	GPR7 antag 38 | GPR7 antag cf 34 | MCHR1 antagonist inactive
OC(c1ccccc1)c1nc(-c2ccc(F)c(Cl)c2)cs1 (configuration not stated)	none (no result: OX1R antag-1, GPR7 antag, CHO parental Ca, OX1R antag-2)
Cc1ccc(Cl)cc1N1CCN(Cc2nnnn2Cc2ccco2)CC1	none
CC(C)(C)N1C(=O)c2ccccc2NC(=O)C1C(=O)NCc1ccco1 (configuration not stated)	none (no result: OX1R antag-1, GPR7 antag, CHO parental Ca, OX1R antag-2)
